Positions of bridges follow the written chain, without caps; N, C: chain ends. Residues, ends and D or L forms follow the SMILES beside them.
Molecular target: Sodium channel protein type 5 subunit alpha (Homo sapiens, UniProt Q14524)
Experiment: Inhibition of human Nav1.5 expressed in HEK293 cells assessed as inward peak current by ion-works quattro patch clamp electrophysiology method
Format: cell-based
Method in brief: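 Stable HEK293 line expressing human NaV1.5, recorded by population patch clamp on the IonWorks Quattro.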

Chain of Sodium channel protein type 5 subunit alpha (Q14524 whole entry): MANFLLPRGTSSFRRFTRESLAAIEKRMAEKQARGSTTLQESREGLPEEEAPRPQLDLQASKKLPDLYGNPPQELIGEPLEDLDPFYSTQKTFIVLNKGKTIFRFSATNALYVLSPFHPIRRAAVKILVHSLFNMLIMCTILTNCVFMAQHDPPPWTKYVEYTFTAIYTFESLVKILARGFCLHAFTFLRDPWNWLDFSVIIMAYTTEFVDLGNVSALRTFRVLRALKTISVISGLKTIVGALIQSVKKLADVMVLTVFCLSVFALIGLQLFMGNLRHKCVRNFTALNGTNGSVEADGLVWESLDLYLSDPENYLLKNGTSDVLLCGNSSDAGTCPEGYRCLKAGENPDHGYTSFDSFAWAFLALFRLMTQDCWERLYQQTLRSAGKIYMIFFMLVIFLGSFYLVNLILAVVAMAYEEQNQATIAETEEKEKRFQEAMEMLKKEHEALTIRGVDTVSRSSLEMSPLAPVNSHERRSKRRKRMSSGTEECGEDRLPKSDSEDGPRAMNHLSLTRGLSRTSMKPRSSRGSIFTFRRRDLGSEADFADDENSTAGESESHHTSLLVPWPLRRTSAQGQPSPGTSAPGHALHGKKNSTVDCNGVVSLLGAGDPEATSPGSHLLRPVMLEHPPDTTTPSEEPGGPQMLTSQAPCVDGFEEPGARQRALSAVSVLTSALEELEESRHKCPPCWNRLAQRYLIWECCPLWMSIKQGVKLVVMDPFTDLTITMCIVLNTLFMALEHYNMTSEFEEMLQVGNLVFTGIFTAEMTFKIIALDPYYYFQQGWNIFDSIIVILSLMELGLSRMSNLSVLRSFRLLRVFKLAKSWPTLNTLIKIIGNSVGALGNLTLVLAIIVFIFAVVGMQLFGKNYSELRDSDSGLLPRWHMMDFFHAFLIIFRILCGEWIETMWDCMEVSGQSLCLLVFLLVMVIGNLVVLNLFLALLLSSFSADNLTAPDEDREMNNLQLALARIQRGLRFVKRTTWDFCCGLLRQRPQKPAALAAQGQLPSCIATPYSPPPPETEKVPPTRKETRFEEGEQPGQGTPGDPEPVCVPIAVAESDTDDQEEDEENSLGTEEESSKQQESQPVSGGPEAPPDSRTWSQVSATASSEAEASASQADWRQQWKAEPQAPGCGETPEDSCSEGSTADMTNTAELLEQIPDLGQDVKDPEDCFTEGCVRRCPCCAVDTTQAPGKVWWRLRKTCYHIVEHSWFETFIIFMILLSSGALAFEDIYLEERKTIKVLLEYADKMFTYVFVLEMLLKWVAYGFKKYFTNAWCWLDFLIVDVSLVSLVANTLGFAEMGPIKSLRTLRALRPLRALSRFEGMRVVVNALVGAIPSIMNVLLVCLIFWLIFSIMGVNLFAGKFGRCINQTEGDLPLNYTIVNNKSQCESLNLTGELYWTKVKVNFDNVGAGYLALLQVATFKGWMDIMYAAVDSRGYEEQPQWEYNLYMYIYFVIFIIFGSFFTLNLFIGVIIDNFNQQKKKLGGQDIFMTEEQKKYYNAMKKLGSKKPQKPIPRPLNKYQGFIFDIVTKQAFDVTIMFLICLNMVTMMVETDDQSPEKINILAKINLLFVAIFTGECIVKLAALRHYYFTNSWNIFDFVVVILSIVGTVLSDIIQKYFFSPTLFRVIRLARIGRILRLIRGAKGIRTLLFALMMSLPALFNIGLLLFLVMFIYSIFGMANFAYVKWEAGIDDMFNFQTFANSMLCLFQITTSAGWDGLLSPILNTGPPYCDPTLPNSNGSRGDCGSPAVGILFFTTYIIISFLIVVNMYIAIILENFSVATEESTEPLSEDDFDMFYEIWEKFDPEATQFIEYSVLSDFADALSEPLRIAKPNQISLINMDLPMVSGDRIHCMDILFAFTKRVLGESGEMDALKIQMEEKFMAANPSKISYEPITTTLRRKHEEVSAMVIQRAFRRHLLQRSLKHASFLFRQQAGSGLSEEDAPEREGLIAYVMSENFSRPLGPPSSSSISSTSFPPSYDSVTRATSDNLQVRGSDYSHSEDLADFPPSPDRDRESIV

Compound	IC50 (hek293) [µM]	IC50 [µM]
CC[C@H](C)[C@@H]1NC(=O)[C@@H]2CSSC[C@@H]3NC(=O)[C@H](C(C)C)NC(=O)[C@H](CC(C)C)NC(=O)[C@H](CC(N)=O)NC(=O)[C@@H]4CCCN4C(=O)[C@H](CCCNC(=N)N)NC(=O)[C@H](CSSC[C@H](NC(=O)[C@@H](N)CC(=O)O)C(=O)N[C@@H](CC(C)C)C(=O)NCC(=O)N[C@@H](Cc4ccccc4)C(=O)N[C@@H](CCSC)C(=O)N[C@@H](CCCNC(=N)N)C(=O)N[C@@H](CCCCN)C(=O)N2)NC(=O)[C@H](CSSC[C@@H](C(=O)N[C@@H](CCCCN)C(=O)N[C@@H](Cc2ccc(O)cc2)C(=O)N[C@H](C(=O)N[C@@H](Cc2ccccc2)C(=O)O)C(C)C)NC(=O)[C@H](Cc2c[nH]c4ccccc24)NC(=O)[C@H](CCCCN)NC(=O)[C@H](Cc2cnc[nH]2)NC(=O)[C@H]([C@@H](C)O)NC(=O)[C@H](CCCNC(=N)N)NC(=O)[C@H](CO)NC3=O)NC(=O)[C@H](CCCCN)NC(=O)[C@H](CC(=O)O)NC(=O)[C@H](CC(N)=O)NC(=O)[C@H](CC(=O)O)NC(=O)[C@@H]2CCCN2C1=O (stereo in doubt; 158)	> 5	
CSCC[C@@H]1NC(=O)[C@H](Cc2ccccc2)NC(=O)CNC(=O)[C@H](CC(C)C)NC(=O)[C@@H](NC(=O)[C@@H](N)CC(=O)O)CSSC[C@@H]2NC(=O)[C@@H]3CSSC[C@@H](C(=O)N[C@@H](CCCCN)C(=O)N[C@@H](Cc4ccc(O)cc4)C(=O)N[C@H](C(=O)N[C@@H](Cc4ccccc4)C(N)=O)C(C)C)NC(=O)[C@H](Cc4c[nH]c5ccccc45)NC(=O)[C@H](CCCCN)NC(=O)[C@H](Cc4cnc[nH]4)NC(=O)[C@H]([C@@H](C)O)NC(=O)[C@H](CCCNC(=N)N)NC(=O)[C@H](CO)NC(=O)[C@H](CSSC[C@H](NC(=O)[C@H](CCCCN)NC(=O)[C@H](CCCNC(=N)N)NC1=O)C(=O)N[C@@H](C(C)C)C(=O)N1CCC[C@H]1C(=O)N[C@@H](CC(=O)O)C(=O)N[C@@H](CC(N)=O)C(=O)N[C@@H](CC(=O)O)C(=O)N[C@@H](CCCCN)C(=O)N3)NC(=O)[C@H](C(C)C)NC(=O)[C@H](CC(C)C)NC(=O)[C@H](CC(N)=O)NC(=O)[C@@H]1CCCN1C(=O)[C@H](CCCNC(=N)N)NC2=O (H-DCLGFMRKCVPDNDKCCRPNLVCSRTHKWCKYVF-NH2; disulfide 2-17, 9-23, 16-30)		> 5
CC[C@H](C)[C@@H]1NC(=O)[C@@H]2CSSC[C@@H]3NC(=O)[C@H](C(C)C)NC(=O)[C@H](CC(C)C)NC(=O)[C@H](CC(N)=O)NC(=O)[C@@H]4CCCN4C(=O)[C@H](CCCNC(=N)N)NC(=O)[C@H](CSSC[C@H](NC(=O)[C@@H](N)CC(=O)O)C(=O)N[C@@H](CC(C)C)C(=O)NCC(=O)N[C@@H](Cc4ccccc4)C(=O)N[C@@H](CCSC)C(=O)N[C@@H](CCCNC(=N)N)C(=O)N[C@@H](CCC(=O)O)C(=O)N2)NC(=O)[C@H](CSSC[C@@H](C(=O)N[C@@H](CCCCN)C(=O)N[C@@H](Cc2ccc(O)cc2)C(=O)N[C@H](C(=O)N[C@@H](Cc2ccccc2)C(N)=O)C(C)C)NC(=O)[C@H](Cc2c[nH]c4ccccc24)NC(=O)[C@H](CCCCN)NC(=O)[C@H](Cc2cnc[nH]2)NC(=O)[C@H]([C@@H](C)O)NC(=O)[C@H](CCCNC(=N)N)NC(=O)[C@H](CO)NC3=O)NC(=O)[C@H](CCCCN)NC(=O)[C@H](CC(=O)O)NC(=O)[C@H](CC(N)=O)NC(=O)[C@H](CC(=O)O)NC(=O)[C@@H]2CCCN2C1=O (H-DCLGFMRECIPDNDKCCRPNLVCSRTHKWCKYVF-NH2; disulfide 2-17, 9-23, 16-30)		> 5

— ChEMBL document CHEMBL3797186, “Single Residue Substitutions That Confer Voltage-Gated Sodium Ion Channel Subtype Selectivity in the NaV1.7 Inhibitory Peptide GpTx-1” (J Med Chem, 2016)
